The nature of data set [1]: AUC (0 to 24 hrs) in Sprague-Dawley rat at 10 mg/kg/day, po. Format: ADME, organism-based. Also noted: dose 10 mg/kg/day, time < 24 hr, route oral. Particulars: plasma.
Data set [2] can be described thus: Apparent half life in Sprague-Dawley rat at 10 mg/kg/day, po. Format: ADME, organism-based. Also on record: route oral. Particulars: in vivo, read-out: t1/2(app) (converted).
Data set [3] relates to Mus musculus. Description: Toxicity in NOD-SCID mouse xenografted with FLT3-ITD-positive human MV4-11 cells assessed as body weight loss at 1 to 10 mg/kg/day, po administered 18 days measured every 3 days for 18 days. In kind it is organism-based. Also on record: route oral. Conditions: in vivo, 432 h. In a few lines:
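NOD-SCID mice, 5–6 weeks old, received 100 μL of MV4-11 cells sc (1 × 10⁸/mL in serum-free medium). At 300–500 mm³ tumors, mice were grouped (six per group) and gavaged once daily for 18 days at 1, 3 or 10 mg/kg/d. Vehicle was 12.5% castor oil, 12.5% ethanol and 75% water. Body weights were tracked; tumors were measured every 3 d.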
(In xenograft studies the graft and the host belong to different species.)

The test system of data set [4] is MV4-11. Description: Antitumor activity against FLT3-ITD-positive human MV4-11 cells xenografted in NOD-SCID mouse assessed as tumor regression at 10 mg/kg/day, po administered 18 days measured every 3 days for 18 days. Format: functional, organism-based. In a few lines: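 NOD-SCID mice (5–6 weeks) implanted sc with 1 × 10⁸/mL MV4-11 cells (100 μL) in serum-free medium. Grouped at 300–500 mm³, six per group, then dosed orally once daily for 18 days. Vehicle was 12.5% castor oil, 12.5% ethanol, 75% water. Tumor volume = long × short²/2, measured every 3 d.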

Data set [5] has as its target T1, Receptor-type tyrosine-protein kinase FLT3 (Homo sapiens, UniProt P36888).
T1 sequence (P36888 whole entry): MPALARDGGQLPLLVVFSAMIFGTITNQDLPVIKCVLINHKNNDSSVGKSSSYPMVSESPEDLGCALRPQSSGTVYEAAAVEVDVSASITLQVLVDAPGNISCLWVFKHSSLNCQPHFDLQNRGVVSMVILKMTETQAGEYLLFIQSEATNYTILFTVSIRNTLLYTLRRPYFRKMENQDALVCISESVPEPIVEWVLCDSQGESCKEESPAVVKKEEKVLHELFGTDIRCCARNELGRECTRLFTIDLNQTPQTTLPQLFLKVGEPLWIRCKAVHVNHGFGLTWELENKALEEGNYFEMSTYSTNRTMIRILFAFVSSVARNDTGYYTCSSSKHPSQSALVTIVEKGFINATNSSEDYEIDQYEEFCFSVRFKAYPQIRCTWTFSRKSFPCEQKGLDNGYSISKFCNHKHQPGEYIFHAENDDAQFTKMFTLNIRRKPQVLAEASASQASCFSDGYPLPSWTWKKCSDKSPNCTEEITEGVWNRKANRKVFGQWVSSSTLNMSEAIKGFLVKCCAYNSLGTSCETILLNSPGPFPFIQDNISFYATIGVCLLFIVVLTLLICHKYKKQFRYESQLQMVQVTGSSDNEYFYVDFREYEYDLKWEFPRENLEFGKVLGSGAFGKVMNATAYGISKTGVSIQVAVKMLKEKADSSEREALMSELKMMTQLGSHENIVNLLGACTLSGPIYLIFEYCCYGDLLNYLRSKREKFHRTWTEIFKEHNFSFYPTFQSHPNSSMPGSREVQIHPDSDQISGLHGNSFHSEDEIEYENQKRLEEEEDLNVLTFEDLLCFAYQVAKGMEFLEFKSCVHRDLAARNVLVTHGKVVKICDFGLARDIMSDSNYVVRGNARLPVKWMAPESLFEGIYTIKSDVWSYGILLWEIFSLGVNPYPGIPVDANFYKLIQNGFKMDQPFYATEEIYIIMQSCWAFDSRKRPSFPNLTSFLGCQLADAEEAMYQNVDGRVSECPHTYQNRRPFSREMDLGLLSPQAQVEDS
As to the kind of experiment: Inhibition of FLT3 in human MV4-11 cells assessed as inhibition of STAT5 phosphorylation after 20 hrs by Western blotting analysis. In kind it is cell-based. A general note: In western blotting, separated proteins are transferred to a membrane and probed.

Data set [6] addresses T1, Receptor-type tyrosine-protein kinase FLT3. Description: Inhibition of FLT3 phosphorylation in human MV4-11 cells after 20 hrs by Western blotting analysis. Format: cell-based.
Data set [7] deals with MV4-11. Description: Induction of apoptosis in human MV4-11 cells assessed as early apoptotic cells at 0.01 uM after 24 hrs by annexin V-FITC/propidium iodide staining-based FACS flow cytometric analysis (reference value: 1.61%). Format: functional.
The test system of data set [8] is MV4-11. Description: Induction of apoptosis in human MV4-11 cells assessed as early apoptotic cells at 0.003 uM after 24 hrs by annexin V-FITC/propidium iodide staining-based FACS flow cytometric analysis (reference value: 1.61%). In kind it is functional.
Data set [9] deals with MV4-11. As to the kind of experiment: Induction of apoptosis in human MV4-11 cells assessed as late apoptotic cells at 0.01 uM after 24 hrs by annexin V-FITC/propidium iodide staining-based FACS flow cytometric analysis (reference value: 4.28%). Format: functional. Background: In flow cytometry, cells or beads pass a laser one at a time.
Data set [10] has as its system SMMC-7721. As to the kind of experiment: Cytotoxicity against human SMMC7721 cells assessed as growth inhibition after 72 hrs by MTT assay. Particulars: SMMC-7721, 72 h.
Data set [11] deals with Serine/threonine-protein kinase PAK 2 (Homo sapiens, UniProt Q13177). Description: Inhibition of PAK2 (unknown origin).
Data set [12] has as its target Myotonin-protein kinase (Homo sapiens, UniProt Q09013). As to the kind of experiment: Inhibition of DMPK (unknown origin).
Data set [13] has as its target Serine/threonine-protein kinase PLK1 (Homo sapiens, UniProt P53350). As to the kind of experiment: Inhibition of PLK1 (unknown origin).
Data set [14] addresses Tyrosine-protein kinase SYK (Homo sapiens, UniProt P43405). As to the kind of experiment: Inhibition of SYK (unknown origin).
Data set [15] has as its target Mast/stem cell growth factor receptor Kit (Homo sapiens, UniProt P10721). As to the kind of experiment: Inhibition of c-Kit (unknown origin).
For data set [16], the target named is Platelet-derived growth factor receptor beta (Homo sapiens, UniProt P09619). As to the kind of experiment: Inhibition of PDGFRbeta (unknown origin). In a few lines:
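Single selected panel of recombinant human protein kinases, screened in vitro. The value reported is the IC50 against each kinase.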

The target of data set [17] is Vascular endothelial growth factor receptor 2 (Danio rerio) (UniProt Q5GIT4). Description: (§1) Inhibition of VEGFR2 in transgenic zebrafish embryo assessed as inhibition of intersegmental vessels formation measured 33 hrs post fertilization by fluorescence microscopic analysis. In a few lines: (§2)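 FLK-1:EGFP transgenic zebrafish embryos, 10 per well, exposed at 28.5 °C from 15 to 31 hpf to compound in fish water at 1.25, 2.5 or 5 μM (diluted from a 10 mmol/L DMSO stock); 0.3% DMSO as vehicle control. Embryos were imaged at 33 hpf, and ISVs above the yolk extension were scored for length. n = 11, mean ± SD, ANOVA.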

Data set [18] addresses Vascular endothelial growth factor receptor 2 (Danio rerio, UniProt Q5GIT4). Described as §1. In a few lines:
as §2

For data set [19], the target named is Vascular endothelial growth factor receptor 2 (Homo sapiens, UniProt P35968). Description: Inhibition of VEGFR2 (unknown origin).
Data set [20] has as its system HeLa. Description: Cytotoxicity against human HeLa cells assessed as growth inhibition after 72 hrs by MTT assay. In kind it is functional, cell-based. In a few lines: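 MTT viability assay with serial inhibitor dilutions for 72 h at 37 °C, then MTT for 2–4 h and OD read at 570 nm. Leukemia lines were seeded at (1–4) × 10⁴ cells/well and lysed with 20% acidified SDS. Adherent lines were seeded at (2–5) × 10³ cells/well, dosed after 24 h and dissolved in DMSO. Triplicate; mean ± SD.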

Molecules are shown by their SMILES. Active and inactive are the calls of the source. The rule behind the calls is not given here.

As a reminder, the AUC is concentration integrated over time. Higher therefore signals high exposure. Usually IC50 stands for the concentration that inhibits the measured activity by half.

Myotonin-protein kinase, sequence (Q09013 whole entry): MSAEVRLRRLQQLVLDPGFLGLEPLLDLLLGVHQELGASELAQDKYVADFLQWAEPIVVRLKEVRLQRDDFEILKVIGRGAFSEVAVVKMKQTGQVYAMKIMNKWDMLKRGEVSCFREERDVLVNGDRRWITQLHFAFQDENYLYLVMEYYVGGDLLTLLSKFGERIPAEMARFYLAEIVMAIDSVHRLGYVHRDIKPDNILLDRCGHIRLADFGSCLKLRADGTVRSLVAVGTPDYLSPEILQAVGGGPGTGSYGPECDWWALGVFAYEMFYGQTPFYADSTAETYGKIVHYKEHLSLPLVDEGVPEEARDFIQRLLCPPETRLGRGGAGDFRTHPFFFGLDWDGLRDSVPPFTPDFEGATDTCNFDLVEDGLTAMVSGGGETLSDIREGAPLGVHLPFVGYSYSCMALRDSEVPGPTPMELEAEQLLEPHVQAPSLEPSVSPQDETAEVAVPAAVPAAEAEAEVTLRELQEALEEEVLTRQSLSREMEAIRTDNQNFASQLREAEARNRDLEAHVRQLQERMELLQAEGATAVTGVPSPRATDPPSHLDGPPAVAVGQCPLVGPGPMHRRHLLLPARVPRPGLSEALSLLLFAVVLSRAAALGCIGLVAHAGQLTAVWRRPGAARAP
Vascular endothelial growth factor receptor 2 (Danio rerio), sequence (Q5GIT4 whole entry): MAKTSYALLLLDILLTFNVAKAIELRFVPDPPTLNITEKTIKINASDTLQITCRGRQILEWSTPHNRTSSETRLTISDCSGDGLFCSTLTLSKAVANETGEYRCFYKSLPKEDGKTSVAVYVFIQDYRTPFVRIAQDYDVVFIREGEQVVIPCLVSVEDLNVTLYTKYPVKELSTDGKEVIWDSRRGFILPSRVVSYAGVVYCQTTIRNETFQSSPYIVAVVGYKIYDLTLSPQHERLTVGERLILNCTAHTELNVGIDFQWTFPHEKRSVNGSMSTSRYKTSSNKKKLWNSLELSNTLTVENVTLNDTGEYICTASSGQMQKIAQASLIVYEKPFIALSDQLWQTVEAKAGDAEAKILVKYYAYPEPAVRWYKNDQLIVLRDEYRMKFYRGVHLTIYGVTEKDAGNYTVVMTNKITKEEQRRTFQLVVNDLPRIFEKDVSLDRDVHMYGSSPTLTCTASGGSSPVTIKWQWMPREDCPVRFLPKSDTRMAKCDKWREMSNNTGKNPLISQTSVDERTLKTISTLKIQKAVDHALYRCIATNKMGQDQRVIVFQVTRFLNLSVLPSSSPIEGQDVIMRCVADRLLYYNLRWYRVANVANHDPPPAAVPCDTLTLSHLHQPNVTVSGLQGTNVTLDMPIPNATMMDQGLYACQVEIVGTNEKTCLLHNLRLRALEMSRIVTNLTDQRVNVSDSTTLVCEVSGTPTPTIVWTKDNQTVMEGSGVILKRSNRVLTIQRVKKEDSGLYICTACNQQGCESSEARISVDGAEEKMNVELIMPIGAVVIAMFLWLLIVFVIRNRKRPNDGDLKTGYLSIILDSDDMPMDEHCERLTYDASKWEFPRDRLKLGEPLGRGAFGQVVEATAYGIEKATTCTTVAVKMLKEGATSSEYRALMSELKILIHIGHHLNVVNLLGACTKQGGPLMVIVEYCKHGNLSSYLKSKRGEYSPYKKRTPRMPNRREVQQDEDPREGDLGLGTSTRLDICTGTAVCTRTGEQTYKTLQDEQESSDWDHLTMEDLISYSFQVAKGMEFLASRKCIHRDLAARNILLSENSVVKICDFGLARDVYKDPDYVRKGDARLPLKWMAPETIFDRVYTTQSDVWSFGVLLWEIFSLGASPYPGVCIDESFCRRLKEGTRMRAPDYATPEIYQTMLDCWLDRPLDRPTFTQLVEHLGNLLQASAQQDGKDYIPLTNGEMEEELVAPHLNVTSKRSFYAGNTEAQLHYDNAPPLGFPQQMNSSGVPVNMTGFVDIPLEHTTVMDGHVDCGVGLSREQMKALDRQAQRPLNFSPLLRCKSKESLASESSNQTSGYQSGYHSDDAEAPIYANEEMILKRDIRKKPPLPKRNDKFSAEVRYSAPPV
Vascular endothelial growth factor receptor 2 (Danio rerio, UniProt Q5GIT4), sequence (Q5GIT4 whole entry): as above
Platelet-derived growth factor receptor beta, sequence (P09619 whole entry): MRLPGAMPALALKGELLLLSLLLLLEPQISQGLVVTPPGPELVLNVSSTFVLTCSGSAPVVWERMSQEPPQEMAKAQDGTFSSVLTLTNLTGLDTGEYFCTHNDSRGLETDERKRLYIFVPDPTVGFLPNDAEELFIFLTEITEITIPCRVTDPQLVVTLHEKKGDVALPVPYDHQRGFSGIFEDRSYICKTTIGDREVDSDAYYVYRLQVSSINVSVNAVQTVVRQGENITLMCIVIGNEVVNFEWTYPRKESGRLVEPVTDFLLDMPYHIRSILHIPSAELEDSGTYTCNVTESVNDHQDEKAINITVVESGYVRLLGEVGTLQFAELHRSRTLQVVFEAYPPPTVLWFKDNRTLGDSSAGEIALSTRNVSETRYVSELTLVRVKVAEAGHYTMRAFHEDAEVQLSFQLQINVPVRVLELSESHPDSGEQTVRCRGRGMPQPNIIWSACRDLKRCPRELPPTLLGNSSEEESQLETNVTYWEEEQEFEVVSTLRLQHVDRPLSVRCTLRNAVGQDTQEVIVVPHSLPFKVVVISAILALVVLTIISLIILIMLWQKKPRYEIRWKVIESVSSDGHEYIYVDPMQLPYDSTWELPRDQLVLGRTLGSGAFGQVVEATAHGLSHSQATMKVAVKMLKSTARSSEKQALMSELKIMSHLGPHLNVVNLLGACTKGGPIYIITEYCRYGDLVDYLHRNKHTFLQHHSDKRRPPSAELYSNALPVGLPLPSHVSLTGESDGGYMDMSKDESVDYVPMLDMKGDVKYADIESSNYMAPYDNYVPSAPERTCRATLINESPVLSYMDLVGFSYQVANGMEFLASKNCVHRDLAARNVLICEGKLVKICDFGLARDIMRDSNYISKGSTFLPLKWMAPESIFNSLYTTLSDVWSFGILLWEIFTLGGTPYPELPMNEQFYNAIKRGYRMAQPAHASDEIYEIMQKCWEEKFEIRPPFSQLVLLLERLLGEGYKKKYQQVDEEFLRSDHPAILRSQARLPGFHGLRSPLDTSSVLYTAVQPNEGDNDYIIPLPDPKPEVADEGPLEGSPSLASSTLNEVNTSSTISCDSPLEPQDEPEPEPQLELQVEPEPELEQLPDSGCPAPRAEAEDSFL
Serine/threonine-protein kinase PAK 2, sequence (Q13177 whole entry): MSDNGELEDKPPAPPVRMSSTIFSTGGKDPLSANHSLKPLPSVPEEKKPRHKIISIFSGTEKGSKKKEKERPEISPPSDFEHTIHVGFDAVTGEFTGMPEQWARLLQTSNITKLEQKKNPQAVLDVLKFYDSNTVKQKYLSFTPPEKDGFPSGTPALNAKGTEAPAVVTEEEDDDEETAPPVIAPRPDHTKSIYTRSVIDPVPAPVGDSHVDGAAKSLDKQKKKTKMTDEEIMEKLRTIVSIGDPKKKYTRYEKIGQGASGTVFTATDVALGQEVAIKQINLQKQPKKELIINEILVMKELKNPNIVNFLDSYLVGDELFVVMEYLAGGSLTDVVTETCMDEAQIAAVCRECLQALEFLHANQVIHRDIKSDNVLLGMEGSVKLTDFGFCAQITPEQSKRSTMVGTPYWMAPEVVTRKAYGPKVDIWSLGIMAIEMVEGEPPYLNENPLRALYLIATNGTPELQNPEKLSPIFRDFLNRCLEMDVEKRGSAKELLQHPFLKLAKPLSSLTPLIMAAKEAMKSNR
Vascular endothelial growth factor receptor 2 (Homo sapiens, UniProt P35968), sequence (P35968 whole entry): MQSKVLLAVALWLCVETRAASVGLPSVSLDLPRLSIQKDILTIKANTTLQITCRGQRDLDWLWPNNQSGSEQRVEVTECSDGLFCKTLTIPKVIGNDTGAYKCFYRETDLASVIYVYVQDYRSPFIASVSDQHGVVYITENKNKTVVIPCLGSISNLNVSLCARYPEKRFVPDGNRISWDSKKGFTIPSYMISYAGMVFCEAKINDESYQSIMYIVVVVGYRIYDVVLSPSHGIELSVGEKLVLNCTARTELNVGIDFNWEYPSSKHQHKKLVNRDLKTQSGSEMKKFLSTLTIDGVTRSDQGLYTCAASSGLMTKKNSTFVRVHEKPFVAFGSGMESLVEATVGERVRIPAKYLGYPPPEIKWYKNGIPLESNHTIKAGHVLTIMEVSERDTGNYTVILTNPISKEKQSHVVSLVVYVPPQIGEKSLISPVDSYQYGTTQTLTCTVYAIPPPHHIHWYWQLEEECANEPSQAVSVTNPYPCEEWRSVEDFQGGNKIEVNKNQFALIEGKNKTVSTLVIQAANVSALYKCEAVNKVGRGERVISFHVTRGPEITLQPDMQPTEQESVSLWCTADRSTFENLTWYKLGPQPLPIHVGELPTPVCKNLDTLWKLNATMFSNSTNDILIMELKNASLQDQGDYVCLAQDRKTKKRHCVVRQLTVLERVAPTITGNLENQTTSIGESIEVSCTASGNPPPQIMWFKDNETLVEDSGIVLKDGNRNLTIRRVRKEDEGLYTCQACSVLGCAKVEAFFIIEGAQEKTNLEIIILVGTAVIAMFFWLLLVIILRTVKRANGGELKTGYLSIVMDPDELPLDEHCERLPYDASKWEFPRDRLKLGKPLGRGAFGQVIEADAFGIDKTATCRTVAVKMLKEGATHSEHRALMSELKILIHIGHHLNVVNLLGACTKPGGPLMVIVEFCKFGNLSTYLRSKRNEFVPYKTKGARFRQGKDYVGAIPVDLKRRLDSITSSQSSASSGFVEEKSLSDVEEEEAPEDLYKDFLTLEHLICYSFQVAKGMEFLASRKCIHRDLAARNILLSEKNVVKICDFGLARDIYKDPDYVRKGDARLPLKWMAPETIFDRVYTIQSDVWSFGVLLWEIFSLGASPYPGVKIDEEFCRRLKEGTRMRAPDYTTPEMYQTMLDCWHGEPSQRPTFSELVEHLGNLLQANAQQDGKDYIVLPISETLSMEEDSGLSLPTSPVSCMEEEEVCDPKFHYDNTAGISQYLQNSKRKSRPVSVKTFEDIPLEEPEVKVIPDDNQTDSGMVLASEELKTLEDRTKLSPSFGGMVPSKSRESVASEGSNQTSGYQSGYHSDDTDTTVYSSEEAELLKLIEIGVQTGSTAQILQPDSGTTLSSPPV

Regarding `O=C(Nc1ccc(Oc2ncnc3[nH]ncc23)cc1)Nc1ccc(Cl)c(C(F)(F)F)c1`, the AUC at 24 h in [1] was 319 µg·h/mL. Moreover, the half-life in data set [2] was 12.6 h. Besides, the Activity entry in [3] is “Non-toxic”; in data set [7] it was 5.88%; in data set [8], 5.16%; in data set [9], 9.64%. The result in [4] was Active. Moreover, the IC50 in [5] is 3 nM; in data set [6], 3 nM; in data set [10], above 10000 nM; in data set [11] it was above 10000 nM; in data set [12], above 10000 nM; in data set [13], above 10000 nM. In addition, the IC50 is above 10000 nM in data set [14]; 507 nM in [15]; 408 nM in [16]; 2500 nM in [18]; 12 nM in data set [19]; above 10000 nM in data set [20]. Also, in data set [17], the inhibition entry was “Dose-dependent effect”.
